Test results as given in ChEMBL document CHEMBL2331457, “Synthesis and biological evaluation of 2-(arylethynyl)quinoline derivatives as mGluR5 antagonists for the treatment of neuropathic pain” (Bioorg Med Chem Lett, 2013).
Activity calls are given as the source filed them. No cut-off for these calls is given here.

Tests used:
[1] = target: T1, Metabotropic glutamate receptor 5 (Homo sapiens, UniProt P41594); assay: Antagonist activity at human mGluR5 expressed in HEK293 cells assessed as inhibition of L-glutamate-induced calcium mobilization at 10 uM by FDSS6000 assay; format: functional, cell-based
In short: (§1)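 HEK cells stably expressing mGluR5, grown in DMEM with 10% FBS, penicillin, streptomycin and puromycin (10 µg/mL) at 37 °C, 5% CO₂. Cells seeded at 40,000/well, incubated 18 h, then loaded with Calcium-5 dye. In the FDSS6000 fluorescence assay, receptor activated with L-glutamate in HBSS in the presence of various concentrations of test compound. Read-out is inhibition of the Ca²⁺ signal.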
Target sequence in this assay (P41594 21-1212 limits assumed): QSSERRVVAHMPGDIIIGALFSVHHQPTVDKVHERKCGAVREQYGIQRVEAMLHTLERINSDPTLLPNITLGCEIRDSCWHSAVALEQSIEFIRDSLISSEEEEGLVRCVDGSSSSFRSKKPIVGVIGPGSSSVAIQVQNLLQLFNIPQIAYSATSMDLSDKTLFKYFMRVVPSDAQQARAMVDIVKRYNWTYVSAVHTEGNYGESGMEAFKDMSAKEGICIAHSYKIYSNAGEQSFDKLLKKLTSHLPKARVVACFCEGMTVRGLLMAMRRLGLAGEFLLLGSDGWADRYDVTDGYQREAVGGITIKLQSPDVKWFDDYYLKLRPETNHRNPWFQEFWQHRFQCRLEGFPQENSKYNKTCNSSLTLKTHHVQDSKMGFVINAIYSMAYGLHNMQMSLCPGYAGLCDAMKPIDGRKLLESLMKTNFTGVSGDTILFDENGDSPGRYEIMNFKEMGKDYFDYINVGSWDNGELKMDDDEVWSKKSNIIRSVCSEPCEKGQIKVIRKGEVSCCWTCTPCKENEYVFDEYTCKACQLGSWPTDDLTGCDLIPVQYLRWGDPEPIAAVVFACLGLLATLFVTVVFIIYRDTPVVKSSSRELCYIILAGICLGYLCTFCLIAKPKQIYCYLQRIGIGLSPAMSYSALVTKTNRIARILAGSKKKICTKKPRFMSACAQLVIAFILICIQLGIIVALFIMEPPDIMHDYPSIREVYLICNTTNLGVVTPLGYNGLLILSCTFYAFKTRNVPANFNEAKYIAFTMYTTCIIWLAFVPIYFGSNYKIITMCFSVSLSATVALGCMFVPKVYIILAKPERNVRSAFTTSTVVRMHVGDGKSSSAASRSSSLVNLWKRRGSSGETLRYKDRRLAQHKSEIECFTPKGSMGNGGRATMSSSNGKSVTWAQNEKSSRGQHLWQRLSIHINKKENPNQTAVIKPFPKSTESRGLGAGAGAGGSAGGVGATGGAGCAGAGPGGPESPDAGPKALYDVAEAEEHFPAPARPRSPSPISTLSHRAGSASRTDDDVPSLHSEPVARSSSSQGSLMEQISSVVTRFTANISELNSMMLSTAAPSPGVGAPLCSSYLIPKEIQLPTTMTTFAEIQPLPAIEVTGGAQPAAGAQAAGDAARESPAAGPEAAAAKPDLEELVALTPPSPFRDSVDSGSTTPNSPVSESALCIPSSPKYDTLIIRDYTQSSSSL

[2] = target: T1, Metabotropic glutamate receptor 5; assay: Antagonist activity at human mGluR5 expressed in HEK293 cells assessed as inhibition of L-glutamate-induced calcium mobilization at 1 uM by FDSS6000 assay; format: functional, cell-based; in short: as §1
Target sequence in this assay (P41594 21-1212 limits assumed): as above

[3] = target: T1, Metabotropic glutamate receptor 5; assay: Antagonist activity at human mGluR5 expressed in HEK293 cells assessed as inhibition of L-glutamate-induced calcium mobilization by FDSS6000 assay
Target sequence in this assay (P41594 whole entry): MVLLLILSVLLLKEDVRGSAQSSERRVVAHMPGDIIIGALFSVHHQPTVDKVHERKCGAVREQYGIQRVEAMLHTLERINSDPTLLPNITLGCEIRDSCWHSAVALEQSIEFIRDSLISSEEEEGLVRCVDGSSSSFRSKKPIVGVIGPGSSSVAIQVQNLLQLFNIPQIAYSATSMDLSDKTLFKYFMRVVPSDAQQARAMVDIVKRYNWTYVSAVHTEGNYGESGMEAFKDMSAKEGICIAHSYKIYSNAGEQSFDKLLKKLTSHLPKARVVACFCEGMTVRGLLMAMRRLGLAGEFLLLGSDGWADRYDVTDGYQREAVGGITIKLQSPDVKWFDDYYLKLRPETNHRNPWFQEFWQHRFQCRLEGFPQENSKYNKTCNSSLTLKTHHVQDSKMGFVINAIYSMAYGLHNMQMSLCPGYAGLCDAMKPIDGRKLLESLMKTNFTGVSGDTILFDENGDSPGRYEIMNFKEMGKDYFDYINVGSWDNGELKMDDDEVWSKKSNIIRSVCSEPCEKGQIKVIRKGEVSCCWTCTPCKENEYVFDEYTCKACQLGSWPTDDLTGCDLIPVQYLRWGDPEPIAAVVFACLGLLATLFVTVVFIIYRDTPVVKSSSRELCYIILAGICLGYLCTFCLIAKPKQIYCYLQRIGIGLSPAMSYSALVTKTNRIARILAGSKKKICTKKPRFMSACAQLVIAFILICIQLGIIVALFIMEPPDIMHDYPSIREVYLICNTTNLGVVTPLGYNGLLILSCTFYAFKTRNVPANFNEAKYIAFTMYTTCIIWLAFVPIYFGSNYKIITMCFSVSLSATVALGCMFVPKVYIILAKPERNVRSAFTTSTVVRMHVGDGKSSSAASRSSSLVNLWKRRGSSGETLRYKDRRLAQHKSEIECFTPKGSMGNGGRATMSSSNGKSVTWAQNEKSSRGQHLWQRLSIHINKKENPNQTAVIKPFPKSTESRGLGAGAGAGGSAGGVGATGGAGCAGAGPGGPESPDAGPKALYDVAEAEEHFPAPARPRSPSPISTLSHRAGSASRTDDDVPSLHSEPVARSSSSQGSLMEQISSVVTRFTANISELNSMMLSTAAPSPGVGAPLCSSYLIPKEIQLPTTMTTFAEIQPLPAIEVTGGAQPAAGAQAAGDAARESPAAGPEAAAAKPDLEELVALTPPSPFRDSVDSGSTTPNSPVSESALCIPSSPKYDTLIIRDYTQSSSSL

[4] = target: CYP2C9 (Homo sapiens, UniProt P11712); assay: Inhibition of CYP2C9 (unknown origin) assessed as residual activity at 10 uM; format: ADME; settings: read-out: Activity
Sequence of CYP2C9 (P11712 whole entry): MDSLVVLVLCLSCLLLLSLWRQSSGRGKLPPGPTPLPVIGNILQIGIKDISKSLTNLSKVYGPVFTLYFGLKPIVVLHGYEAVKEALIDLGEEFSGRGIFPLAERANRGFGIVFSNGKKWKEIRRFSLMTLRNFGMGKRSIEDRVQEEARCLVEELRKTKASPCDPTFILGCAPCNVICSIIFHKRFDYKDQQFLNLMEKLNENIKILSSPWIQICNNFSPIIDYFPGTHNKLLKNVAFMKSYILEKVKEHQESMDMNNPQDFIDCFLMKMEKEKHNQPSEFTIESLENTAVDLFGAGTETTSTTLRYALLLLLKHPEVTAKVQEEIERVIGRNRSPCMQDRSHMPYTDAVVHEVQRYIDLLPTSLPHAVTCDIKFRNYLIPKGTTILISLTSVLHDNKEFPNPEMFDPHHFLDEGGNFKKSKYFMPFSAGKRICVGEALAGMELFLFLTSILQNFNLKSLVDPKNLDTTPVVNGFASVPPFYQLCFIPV
In short: (§2)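 CYP2D6, CYP2C9 and CYP3A4 each tested with compound at 10 µM; read-out is percent enzyme activity remaining.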

[5] = target: Voltage-gated inwardly rectifying potassium channel KCNH2 (Homo sapiens, UniProt Q12809)
Sequence of Voltage-gated inwardly rectifying potassium channel KCNH2 (Q12809 whole entry): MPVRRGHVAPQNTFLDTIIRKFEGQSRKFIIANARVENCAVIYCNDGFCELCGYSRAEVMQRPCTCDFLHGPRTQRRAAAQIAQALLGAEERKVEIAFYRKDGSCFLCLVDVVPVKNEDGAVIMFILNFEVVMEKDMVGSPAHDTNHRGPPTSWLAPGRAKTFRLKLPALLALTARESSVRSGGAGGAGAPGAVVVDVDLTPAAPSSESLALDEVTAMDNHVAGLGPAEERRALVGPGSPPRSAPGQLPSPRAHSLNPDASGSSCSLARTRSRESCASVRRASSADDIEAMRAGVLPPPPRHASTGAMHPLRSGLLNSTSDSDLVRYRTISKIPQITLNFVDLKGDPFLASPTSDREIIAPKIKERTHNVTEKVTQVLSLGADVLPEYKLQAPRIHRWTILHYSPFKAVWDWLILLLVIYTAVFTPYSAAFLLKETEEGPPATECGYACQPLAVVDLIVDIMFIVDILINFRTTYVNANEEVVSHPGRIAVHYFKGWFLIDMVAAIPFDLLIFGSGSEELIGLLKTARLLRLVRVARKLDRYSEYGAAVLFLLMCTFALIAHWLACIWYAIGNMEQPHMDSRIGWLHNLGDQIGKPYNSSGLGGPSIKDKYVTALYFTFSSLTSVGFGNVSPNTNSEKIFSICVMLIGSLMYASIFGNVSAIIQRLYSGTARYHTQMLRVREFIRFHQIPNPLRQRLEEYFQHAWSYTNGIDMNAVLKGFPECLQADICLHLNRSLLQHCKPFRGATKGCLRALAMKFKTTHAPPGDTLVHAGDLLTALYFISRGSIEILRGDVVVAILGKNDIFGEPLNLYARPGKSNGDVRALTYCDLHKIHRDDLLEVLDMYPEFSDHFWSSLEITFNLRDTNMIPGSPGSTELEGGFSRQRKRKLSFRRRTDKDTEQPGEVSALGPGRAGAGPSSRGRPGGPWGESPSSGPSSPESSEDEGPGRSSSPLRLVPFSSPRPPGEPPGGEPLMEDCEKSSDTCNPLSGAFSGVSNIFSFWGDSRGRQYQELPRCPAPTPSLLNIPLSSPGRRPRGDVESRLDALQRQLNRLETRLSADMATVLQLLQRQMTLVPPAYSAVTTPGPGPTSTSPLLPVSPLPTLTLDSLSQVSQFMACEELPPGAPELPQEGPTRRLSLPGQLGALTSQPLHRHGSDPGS

[6] = target: CYP2D6 (Homo sapiens, UniProt P10635); assay: Inhibition of CYP2D6 (unknown origin) assessed as residual activity at 10 uM; format: ADME; settings: read-out: Activity; in short: as §2
Sequence of CYP2D6 (P10635 whole entry): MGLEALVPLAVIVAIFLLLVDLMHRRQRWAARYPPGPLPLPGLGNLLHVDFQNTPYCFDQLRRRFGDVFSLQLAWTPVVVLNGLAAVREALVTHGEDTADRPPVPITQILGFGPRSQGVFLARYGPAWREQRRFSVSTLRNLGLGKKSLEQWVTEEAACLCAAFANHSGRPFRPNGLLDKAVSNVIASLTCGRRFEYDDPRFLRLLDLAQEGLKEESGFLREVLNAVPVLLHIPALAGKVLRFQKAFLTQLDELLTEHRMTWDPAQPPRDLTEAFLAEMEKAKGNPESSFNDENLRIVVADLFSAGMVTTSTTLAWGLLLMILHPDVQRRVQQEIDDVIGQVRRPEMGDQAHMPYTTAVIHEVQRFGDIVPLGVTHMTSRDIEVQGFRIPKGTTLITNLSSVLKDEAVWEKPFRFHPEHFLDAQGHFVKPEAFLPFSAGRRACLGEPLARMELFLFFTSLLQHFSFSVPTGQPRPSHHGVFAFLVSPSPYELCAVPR

[7] = Metabolic stability in human liver microsomes assessed as compound remaining at 1 uM after 30 mins; format: ADME, Microsome; settings: read-out: Stability
In short: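 Compound at 1 µM incubated with human liver microsomes for 30 min; read-out is percent of parent remaining.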

[8] = target: CYP3A4 (Homo sapiens, UniProt P08684); assay: Inhibition of CYP3A4 (unknown origin) assessed as residual activity at 10 uM; format: ADME; settings: read-out: Activity; in short: as §2
Sequence of CYP3A4 (P08684 whole entry): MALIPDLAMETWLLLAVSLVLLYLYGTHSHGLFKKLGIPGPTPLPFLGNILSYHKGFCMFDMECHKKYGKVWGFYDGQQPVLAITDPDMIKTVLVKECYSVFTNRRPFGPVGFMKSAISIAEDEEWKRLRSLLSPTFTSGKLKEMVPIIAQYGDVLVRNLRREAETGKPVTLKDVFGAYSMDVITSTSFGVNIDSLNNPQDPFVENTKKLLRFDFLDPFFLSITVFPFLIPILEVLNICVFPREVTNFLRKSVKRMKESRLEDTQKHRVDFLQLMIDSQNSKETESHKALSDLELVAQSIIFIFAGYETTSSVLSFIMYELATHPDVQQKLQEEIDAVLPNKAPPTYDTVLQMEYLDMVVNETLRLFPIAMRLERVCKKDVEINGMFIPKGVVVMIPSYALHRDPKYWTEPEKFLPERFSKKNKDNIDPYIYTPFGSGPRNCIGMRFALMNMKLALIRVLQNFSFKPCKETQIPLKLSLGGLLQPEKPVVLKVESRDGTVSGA

[9] = Tmax in rat at 10 mg/kg, po; format: ADME, organism-based; design: dose 10 mg/kg, route oral; settings: in vivo
In short: (§3)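 Rat plasma pharmacokinetics after a single oral dose of 10 mg/kg. The group size was n = 3 rats, and the reported values are group means.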

[10] = Clearance in rat at 10 mg/kg, iv; format: ADME, organism-based; design: dose 10 mg/kg, route intravenous; settings: in vivo
In short: (§4)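 Rat plasma pharmacokinetics after a 10 mg/kg dose, intravenous (n = 4) or oral (n = 3); mean parameters reported.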

[11] = tested on: Rattus norvegicus; assay: Antiallodynic activity in rat spinal nerve ligation model of neuropathic pain assessed as reduction of mechanical allodynia at 100 mg/kg, po after 5 hrs; format: functional, organism-based; design: dose 100 mg/kg
In short: (§5)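 Rat SNL model: tight ligation of L5 spinal nerve distal to DRG. Mechanical and cold allodynia were tested 1 day before and 14 days after surgery, then given orally, and retested at 1, 3 and 5 h. Mechanical allodynia used the wire-mesh-floor method, cold allodynia was scored as %MPE. Gabapentin was the reference (n = 4), test n = 5. Paired t-test versus pre-dose.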

[12] = Oral bioavailability in rat at 10 mg/kg; format: ADME, organism-based; settings: in vivo; in short: as §4
[13] = Apparent volume of distribution at steady state in rat at 10 mg/kg, iv; format: ADME, organism-based; design: dose 10 mg/kg, route intravenous; settings: in vivo, read-out: Vdss(app); in short: as §4
[14] = Cmax in rat at 10 mg/kg, po; format: ADME, organism-based; design: dose 10 mg/kg, route oral; settings: in vivo; in short: as §3
[15] = tested on: Rattus norvegicus; assay: Antiallodynic activity in rat spinal nerve ligation model of neuropathic pain assessed as reduction of cold allodynia at 100 mg/kg, po after 3 hrs; format: functional, organism-based; design: dose 100 mg/kg; in short: as §5
[16] = Half life in rat at 10 mg/kg, iv; format: ADME, organism-based; design: dose 10 mg/kg, route intravenous; settings: in vivo; in short: as §4
[17] = Half life in rat at 10 mg/kg, po; format: ADME, organism-based; design: dose 10 mg/kg, route oral; settings: in vivo; in short: as §4

SMILES: FC(F)(F)c1ccnc(C#Cc2ccc3ccccc3n2)n1
- inhibition [1]: 15.9%
- inhibition [2]: 17.3%

SMILES: FC(F)(F)c1cccnc1C#Cc1ccc2ccccc2n1
- inhibition [1]: 16.4%
- inhibition [2]: 9.49%

SMILES: FC(F)(F)c1ccc(C#Cc2ccc3ccccc3n2)nc1
- inhibition [1]: 50.7%
- inhibition [2]: 13%

SMILES: COc1cccc(C#Cc2ccc3ccccc3n2)n1
- inhibition [1]: 48.6%
- inhibition [2]: 16.6%

SMILES: Brc1cccc2nc(C#Cc3ccccn3)ccc12
- IC50 [3]: 750 nM
- activity at 10 µM [4]: 52%
- IC50 [5]: 22.7 µM
- inhibition [1]: 77.5%
- activity at 10 µM [6]: 78%
- remaining at 0.5 h, 1 µM [7]: 98%
- inhibition [2]: 56.7%
- activity at 10 µM [8]: 56%

SMILES: Oc1cccc2nc(C#Cc3cccnc3)ccc12
- inhibition [1]: 17.6%
- inhibition [2]: 25.2%

SMILES: Brc1cccc2nc(C#Cc3ccccc3)ccc12
- inhibition [1]: 20.7%
- inhibition [2]: 21.1%

SMILES: FC(F)(F)c1cccc(C#Cc2ccc3ccccc3n2)n1
- inhibition [1]: 28.7%
- inhibition [2]: 15.8%

SMILES: Fc1cccnc1C#Cc1ccc2ccccc2n1
- inhibition [1]: 55.2%
- inhibition [2]: 31.3%

SMILES: CC(C)(C)C(=O)Oc1cccc2nc(C#Cc3cccnc3)ccc12
- inhibition [1]: 28.5%
- inhibition [2]: 10.6%

SMILES: Oc1cccc2nc(C#Cc3ccccc3)ccc12
- inhibition [1]: 24.3%
- inhibition [2]: 18%

SMILES: Cc1ccc(C#Cc2ccc3ccccc3n2)nc1
- inhibition [1]: 66.3%
- inhibition [2]: 29%

SMILES: COc1cccc2nc(C#Cc3ccccc3)ccc12
- activity at 10 µM [4]: 55%
- inhibition [1]: 68%
- activity at 10 µM [6]: > 99%
- remaining at 0.5 h, 1 µM [7]: < 1%
- inhibition [2]: 63.6%
- activity at 10 µM [8]: 50%

SMILES: C(#Cc1ccc2ccccc2n1)c1ccccn1
- Tmax [9]: 10 min
- activity at 10 µM [4]: > 99%
- clearance [10]: 84.9 mL/min/kg
- Activity [11]: Active
- bioavailability [12]: 15.9%
- Vd [13]: 1.27 L/kg
- Cmax [14]: 430 ng/mL
- Activity [15]: Active
- half-life [16]: 48.5 min
- inhibition [1]: 76.7%
- half-life [17]: 58.2 min
- activity at 10 µM [6]: 98%
- remaining at 0.5 h, 1 µM [7]: 88%
- inhibition [2]: 58.8%
- activity at 10 µM [8]: 77%

SMILES: Fc1ccc(C#Cc2ccc3ccccc3n2)nc1
- inhibition [1]: 63.3%
- inhibition [2]: 33.9%

SMILES: N#Cc1cccc(C#Cc2ccc3ccccc3n2)n1
- inhibition [1]: 64.8%
- inhibition [2]: 33%

SMILES: N#Cc1ccnc(C#Cc2ccc3ccccc3n2)c1
- inhibition [1]: 76.1%
- inhibition [2]: 35.2%

SMILES: Clc1cccc2nc(C#Cc3ccccc3)ccc12
- inhibition [1]: 8.02%
- inhibition [2]: 11.7%

SMILES: Clc1cccc2nc(C#Cc3cccnc3)ccc12
- inhibition [1]: 28.4%
- inhibition [2]: 11.2%

SMILES: COc1cccc2nc(C#Cc3cccnc3)ccc12
- inhibition [1]: 67.7%
- remaining at 0.5 h, 1 µM [7]: < 1%
- inhibition [2]: 67.7%

SMILES: NCC1(CC(=O)O)CCCCC1
- Activity [11]: Active
- Activity [15]: Active

SMILES: C(#Cc1ccc2ccccc2n1)c1cccnc1
- inhibition [1]: 65.8%
- inhibition [2]: 43.9%

SMILES: CC(C)(C)C(=O)Oc1cccc2nc(C#Cc3ccccn3)ccc12
- inhibition [1]: 62.4%
- inhibition [2]: 17.1%

SMILES: C(#Cc1ncccn1)c1ccc2ccccc2n1
- inhibition [1]: 28.6%
- inhibition [2]: 17.1%

SMILES: Cc1cccnc1C#Cc1ccc2ccccc2n1
- inhibition [1]: 40.1%
- inhibition [2]: 18.9%

SMILES: Cc1ccnc(C#Cc2ccc3ccccc3n2)c1
- inhibition [1]: 66.5%
- inhibition [2]: 21.9%

SMILES: Fc1cnc(C#Cc2ccc3ccccc3n2)nc1
- inhibition [1]: 15.6%
- inhibition [2]: 16%

SMILES: C(#Cc1ccc2ccccc2n1)c1ccccc1
- inhibition [1]: 67.7%
- inhibition [2]: 35.9%

SMILES: C(#Cc1ccc2ccccc2n1)c1cncnc1
- inhibition [1]: 22.4%
- inhibition [2]: 13.6%

SMILES: Fc1cccc(C#Cc2ccc3ccccc3n2)n1
- inhibition [1]: 46.9%
- inhibition [2]: 29.6%

SMILES: CCOc1cccc2nc(C#Cc3cccnc3)ccc12
- inhibition [1]: 66.6%
- inhibition [2]: 47.2%

SMILES: FC(F)(F)c1ccnc(C#Cc2ccc3ccccc3n2)c1
- inhibition [1]: 58%
- inhibition [2]: 23.3%

SMILES: Oc1cccc2nc(C#Cc3ccccn3)ccc12
- inhibition [1]: 22.1%
- inhibition [2]: 17.4%

SMILES: Clc1cccc2nc(C#Cc3ccccn3)ccc12
- inhibition [1]: 64.3%
- inhibition [2]: 31%

SMILES: Brc1cccc2nc(C#Cc3cccnc3)ccc12
- inhibition [1]: 40.1%
- inhibition [2]: 22%

SMILES: CC(C)(C)C(=O)Oc1cccc2nc(C#Cc3ccccc3)ccc12
- inhibition [1]: 23.8%
- inhibition [2]: 24%
